We go through 11 compounds from ChEMBL document CHEMBL1152789, “Synthesis of 2-(5-((5-(4-chlorophenyl)furan-2-yl)methylene)-4-oxo-2-thioxothiazolidin-3-yl)acetic acid derivatives and evaluation of their cytotoxicity and induction of apoptosis in human leukemia cells” (Bioorg Med Chem, 2009).

The source made the active and inactive calls. The rule behind the calls is not given here.

Assay [1] has as its system REH. Nature of the assay: Cytotoxicity against human REH cells after 72 hrs by MTT assay. The class given is functional, cell-based. The method in brief: (§1)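 Log-phase cells (1 × 10⁴/well) were plated in triplicate in RPMI 1640 with 10% heat-inactivated FBS and penicillin/streptomycin, at 37 °C in 5% CO2. Cells were treated with 10, 100 or 250 µM compound and harvested at 48 and 72 h. MTT (5 mg/ml) was added at 37 °C, formazan was dissolved in DMF/SDS detergent, and A570 was read minus a medium blank. Viability is expressed as % of DMSO vehicle, and IC50 was estimated at 72 h.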
A general note: Formazan colour is commonly taken as a measure of viable cells.

The test system of assay [2] is K562. Nature of the assay: Cytotoxicity against human K562 cells after 72 hrs by MTT assay. In kind it is functional, cell-based. As to conditions: K562, 72 h. In a few lines:
as §1

The subject of assay [3] is K562. Nature of the assay: Cytotoxicity against human K562 cells at >= 100 uM after 48 to 72 hrs by MTT assay. The class given is functional, cell-based. In a few lines: as §1
In assay [4] the test system is REH. Briefly: Cytotoxicity against human REH cells at >= 100 uM after 48 to 72 hrs by MTT assay. In kind it is functional, cell-based. In a few lines:
as §1

In assay [5] the test system is K562. Nature of the assay: Cell cycle arrest in human K562 cells assessed as change in cell cycle pattern after 48 hrs by PI staining based flow cytometry. In kind it is functional. In a few lines:
(§2)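 K562 cells, 0.75 × 10⁵ cells/ml, incubated at 37 °C with 10, 50 and 100 µM compound for 48 h, with a DMSO vehicle control. Cells were washed, fixed in 70% ethanol, RNase A treated, and stained with propidium iodide for half an hour before flow cytometry. At least 10,000 cells were acquired per sample, and G0/G1 (subG1), G1, S and G2/M fractions were read from the DNA histograms.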
On the technique in general: In flow cytometry, cells or beads pass a laser one at a time.

For assay [6], the system named is K562. Nature of the assay: Cell cycle arrest in human K562 cells assessed as accumulation at G0/G1 phase after 48 hrs by PI staining based flow cytometry. In kind it is functional. The method in brief: as §2
The test system of assay [7] is K562. Nature of the assay: Cell cycle arrest in human K562 cells assessed as decline of G1 phase after 48 hrs by PI staining based flow cytometry. The class given is functional. The method in brief:
as §2

The subject of assay [8] is K562. Nature of the assay: Cell cycle arrest in human K562 cells assessed as decline of G2/M phase after 48 hrs by PI staining based flow cytometry. The class given is functional. The method in brief:
as §2

Assay [9] deals with K562. Nature of the assay: Induction of apoptosis in human K562 cells assessed as chromosomal DNA fragmentation at 100 uM after 72 hrs by agarose gel electrophoresis. In kind it is functional, cell-based. In a few lines:
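K562 cells were cultured with 10, 50 or 100 µM compound for 72 h, with a DMSO lane as control. Genomic DNA was extracted, resuspended in TE buffer, and run on a 1% agarose gel at 30 V for 6 h. Laddering or smearing was viewed by ethidium bromide staining.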

For orientation: IC50 means the concentration at which inhibition is half-maximal. Low values mean greater potency in that assay, high ones weaker potency in that assay. With `N#Cc1ccc(NC(=O)CN2C(=O)/C(=C/c3ccc(-c4ccc(Cl)cc4)o3)SC2=S)cc1`, the IC50 in the assay with REH [1] came to 90 µM; in the assay on K562 [2], 85 µM.

Take `O=C(CN1C(=O)/C(=C/c2ccc(-c3ccc(Cl)cc3)o2)SC1=S)NCc1ccccc1Cl`: the IC50 turned out to be 70 µM with REH [1] and 64 µM in the assay on K562 [2]. Besides, the result in the assay on K562 [3] and in the assay on REH [4] was Active.

Consider `N#Cc1cc(NC(=O)CN2C(=O)/C(=C/c3ccc(-c4ccc(Cl)cc4)o3)SC2=S)ccc1C(F)(F)F`, for which the IC50 with REH [1] and in the assay on K562 [2] was over 250 µM each time.

On to `O=C(CN1C(=O)/C(=C/c2ccc(-c3ccc(Cl)cc3)o2)SC1=S)NCc1ccc(F)cc1`, for which the IC50 in the assay with REH [1] was found to be 165 µM; in the assay on K562 [2], 150 µM.

For the compound `Cc1cccc(CNC(=O)CN2C(=O)/C(=C/c3ccc(-c4ccc(Cl)cc4)o3)SC2=S)c1`, the IC50 stood at 53 µM in the assay with REH [1] and 48 µM in the assay on K562 [2]. Also, the Activity entry with K562 [5] was “Dose-dependent effect”. For the same compound, the result in the assay with K562 [6], in the assay with K562 [7], in the assay with K562 [8], in the assay with K562 [3] and in the assay on REH [4] was Active.

In the case of `O=C(CN1C(=O)/C(=C/c2ccc(-c3ccc(Cl)cc3)o2)SC1=S)Nc1nnn[nH]1`, the values for the IC50 in the assay with REH [1] and with K562 [2] were 50 µM and 52 µM, respectively. Besides, the outcome with K562 [3] and in the assay on REH [4] was Active.

On to `O=C(CN1C(=O)/C(=C/c2ccc(-c3ccc(Cl)cc3)o2)SC1=S)NCc1ccc(C(F)(F)F)cc1`, for which the IC50 in the assay on REH [1] amounted to 170 µM; in the assay with K562 [2], 155 µM.

Take `CCCCCCNC(=O)CN1C(=O)/C(=C/c2ccc(-c3ccc(Cl)cc3)o2)SC1=S`: the values for the IC50 in the assay on REH [1] and in the assay on K562 [2] were 55 µM and 50 µM, respectively. Moreover, the result in the assay on K562 [3] and with REH [4] was Active.

As to `Cc1ccc(CNC(=O)CN2C(=O)/C(=C/c3ccc(-c4ccc(Cl)cc4)o3)SC2=S)cc1`, the IC50 in the assay on REH [1] and with K562 [2] was 45 µM throughout. Also, the outcome in the assay with K562 [3] and in the assay on REH [4] was Active.

Regarding `COc1ccc(CNC(=O)CN2C(=O)/C(=C/c3ccc(-c4ccc(Cl)cc4)o3)SC2=S)cc1`, the figures for the IC50 in the assay with REH [1] and in the assay on K562 [2] were 44 µM and 40 µM, respectively. Moreover, the Activity result in the assay with K562 [5] was “Dose-dependent effect”. For the same compound, the outcome in the assay with K562 [6], in the assay on K562 [7], in the assay on K562 [8], in the assay on K562 [9], with K562 [3] and in the assay with REH [4] was Active.

Turning to `O=C(CN1C(=O)/C(=C/c2ccc(-c3ccc(Cl)cc3)o2)SC1=S)NCc1ccc(Br)cc1`, the IC50 in the assay on REH [1] came out at 75 µM; in the assay with K562 [2], 68 µM. Moreover, the result in the assay with K562 [3] and in the assay with REH [4] was Active.
